Measurements: ChEMBL document CHEMBL5236619, “Design and Optimization of 1H-1,2,3-Triazole-4-carboxamides as Novel, Potent, and Selective Inverse Agonists and Antagonists of PXR” (J Med Chem, 2022)
Active and inactive are the calls of the source. The rule behind the calls is not given here.

Columns and labels:
[1] = target: T1, Oxysterols receptor LXR-alpha (Homo sapiens) (UniProt Q13133); test: Effect on LXRalpha activity in GeneBLAzer LXRalpha-UAS-bla HEK 293T cells by fluorescence based analysis; format: cell-based
T1 sequence (whole entry): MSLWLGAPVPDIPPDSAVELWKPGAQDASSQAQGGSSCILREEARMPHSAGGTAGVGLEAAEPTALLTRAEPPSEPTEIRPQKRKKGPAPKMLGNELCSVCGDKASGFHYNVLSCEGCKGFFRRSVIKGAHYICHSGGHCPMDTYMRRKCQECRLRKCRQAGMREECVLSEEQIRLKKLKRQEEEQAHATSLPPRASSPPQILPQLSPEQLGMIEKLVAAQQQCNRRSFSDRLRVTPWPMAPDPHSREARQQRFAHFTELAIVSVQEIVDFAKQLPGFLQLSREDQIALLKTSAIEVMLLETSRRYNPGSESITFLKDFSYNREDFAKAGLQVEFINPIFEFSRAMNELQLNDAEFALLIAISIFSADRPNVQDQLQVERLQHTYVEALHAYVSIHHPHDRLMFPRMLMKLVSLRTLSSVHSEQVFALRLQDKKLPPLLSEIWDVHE
Summary of the method: (§1)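 Run in agonistic mode (compound alone) or antagonistic mode (compound plus an agonist). Each concentration tested in quadruplicate, at least three times. % activation or % inhibition plotted against concentration, with EC50 or IC50 derived from a sigmoidal dose–response fit.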

[2] = target: T2, Vitamin D3 receptor (Homo sapiens) (UniProt P11473); test: Effect on VDR activity in GeneBLAzer VDR-UAS-bla HEK 293T cells by fluorescence based analysis; format: cell-based; summary of the method: as §1
T2 sequence (whole entry): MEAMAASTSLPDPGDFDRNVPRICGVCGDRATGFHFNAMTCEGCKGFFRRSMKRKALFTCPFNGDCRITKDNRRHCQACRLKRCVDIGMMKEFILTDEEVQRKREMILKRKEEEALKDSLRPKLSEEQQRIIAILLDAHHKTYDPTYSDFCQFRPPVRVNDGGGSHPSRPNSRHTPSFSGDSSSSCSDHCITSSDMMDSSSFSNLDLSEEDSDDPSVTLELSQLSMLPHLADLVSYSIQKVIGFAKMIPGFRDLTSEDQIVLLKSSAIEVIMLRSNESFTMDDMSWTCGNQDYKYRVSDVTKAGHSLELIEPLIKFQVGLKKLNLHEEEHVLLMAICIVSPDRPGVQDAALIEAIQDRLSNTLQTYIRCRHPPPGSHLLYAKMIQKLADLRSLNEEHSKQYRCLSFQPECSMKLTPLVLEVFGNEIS

HepaRG = test: Cytotoxicity against human HepaRG cells assessed as reduction in cell viability measured after 24 to 72 hrs by celltiter-glo luminescent cell viability assay; format: toxicity, cell-based; settings: time 24-72 hrs
Summary of the method: (§2)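 Cells seeded at 2,500 per well for 1-day or 5,000 per well for 3-day exposure. Viability read by CellTiter-Glo luminescence. Staurosporine (56 μM) set as 100% cytotoxicity. Each concentration run in quadruplicate, at least three times. % cytotoxicity plotted and fitted to a sigmoidal dose–response curve. Means and SDs from three independent experiments.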

HepG2 [3] = test: Effect on CAR activity in human HepG2 cells co-expressing luciferase gene under control of CYP3A4 promoter by luciferase reporter assay; format: cell-based
PXR (NR1I2) = target: T3, PXR (NR1I2) (Homo sapiens, UniProt O75469); test: Inverse agonist activity at human PXR in human HepG2 cells co-expressing luciferase gene under control of CYP3A4 promoter assessed as inhibition in receptor basal activity at 10 uM incubated for 24 hrs by luminescence based analysis relative to control; format: cell-based
T3 sequence (O75469 whole entry): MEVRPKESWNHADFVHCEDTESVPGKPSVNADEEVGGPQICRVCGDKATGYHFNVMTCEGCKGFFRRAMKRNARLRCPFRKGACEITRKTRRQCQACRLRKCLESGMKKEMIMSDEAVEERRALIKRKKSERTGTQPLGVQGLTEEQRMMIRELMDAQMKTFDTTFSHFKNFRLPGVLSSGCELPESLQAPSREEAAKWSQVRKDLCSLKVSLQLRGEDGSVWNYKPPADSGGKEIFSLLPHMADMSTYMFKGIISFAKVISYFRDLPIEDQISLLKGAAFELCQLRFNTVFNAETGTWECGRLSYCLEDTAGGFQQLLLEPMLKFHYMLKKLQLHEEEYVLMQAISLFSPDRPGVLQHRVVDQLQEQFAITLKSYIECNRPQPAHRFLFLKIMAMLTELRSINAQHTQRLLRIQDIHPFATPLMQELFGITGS

[4] = target: T4, Nuclear receptor subfamily 1 group I member 2 (Homo sapiens, UniProt O75469); test: Agonist activity at human PXR in human HepG2 cells co-expressing luciferase gene under control of CYP3A4 promoter assessed as transcriptional activation at 30 uM incubated for 24 hrs by luminescence based analysis; format: cell-based; settings: hepg2, 24 h
T4 sequence (O75469 whole entry): T3 sequence (O75469 whole entry)

HepG2 [5] = test: Cytotoxicity against human HepG2 cells assessed as reduction in cell viability measured after 24 to 72 hrs by celltiter-glo luminescent cell viability assay; format: toxicity, cell-based; settings: time 24-72 hrs; summary of the method: as §2
[6] = Cytotoxicity against […] Hepa1-6 cells assessed as reduction in cell viability measured after 24 to 72 hrs by celltiter-glo luminescent cell viability assay; format: toxicity, cell-based; settings: time 24-72 hrs; summary of the method: as §2
[7] = target: T5, PXR (NR1I2) ligand binding domain (Homo sapiens, UniProt O75469); test: Inhibition of BODIPY FL vindoline binding to recombinant human GST-tagged PXR LBD (111 to 434 residues) expressed in baculovirus infected insect cells at 10 uM incubated for 1 mins under shaking condition followed by 60 mins under dark condition by TR-FRET assay relative to control; settings: probe BODIPY FL vindoline, time 61 min
T5 sequence (O75469 whole entry): T3 sequence (O75469 whole entry)

HEK-293T = test: Cytotoxicity against HEK293T cells assessed as reduction in cell viability measured after 24 to 72 hrs by celltiter-glo luminescent cell viability assay; format: toxicity, cell-based; settings: human, time 24-72 hrs; summary of the method: as §2
[8] = target: T6, Bile acid receptor (Homo sapiens) (UniProt Q96RI1); test: Effect on FXR activity in GeneBLAzer FXR-UAS-bla HEK 293T cells by fluorescence based analysis; format: cell-based; summary of the method: as §1
T6 sequence (whole entry): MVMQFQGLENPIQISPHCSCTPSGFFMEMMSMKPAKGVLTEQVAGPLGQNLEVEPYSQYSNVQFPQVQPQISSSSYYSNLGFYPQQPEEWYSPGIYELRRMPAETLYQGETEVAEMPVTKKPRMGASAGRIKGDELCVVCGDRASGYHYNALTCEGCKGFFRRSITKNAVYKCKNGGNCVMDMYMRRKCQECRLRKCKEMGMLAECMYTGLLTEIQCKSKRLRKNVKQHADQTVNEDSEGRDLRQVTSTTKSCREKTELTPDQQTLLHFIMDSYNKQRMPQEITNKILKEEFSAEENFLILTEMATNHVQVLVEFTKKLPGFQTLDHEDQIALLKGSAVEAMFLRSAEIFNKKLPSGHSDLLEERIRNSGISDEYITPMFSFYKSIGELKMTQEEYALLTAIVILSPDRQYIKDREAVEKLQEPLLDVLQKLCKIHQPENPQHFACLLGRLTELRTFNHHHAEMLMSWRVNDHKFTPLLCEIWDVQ

[9] = target: T7, Nuclear receptor subfamily 1 group I member 2 (Mus musculus, UniProt O54915); test: Effect on mouse PXR activity by luciferase reporter assay; summary of the method: as §1
T7 sequence (O54915 whole entry): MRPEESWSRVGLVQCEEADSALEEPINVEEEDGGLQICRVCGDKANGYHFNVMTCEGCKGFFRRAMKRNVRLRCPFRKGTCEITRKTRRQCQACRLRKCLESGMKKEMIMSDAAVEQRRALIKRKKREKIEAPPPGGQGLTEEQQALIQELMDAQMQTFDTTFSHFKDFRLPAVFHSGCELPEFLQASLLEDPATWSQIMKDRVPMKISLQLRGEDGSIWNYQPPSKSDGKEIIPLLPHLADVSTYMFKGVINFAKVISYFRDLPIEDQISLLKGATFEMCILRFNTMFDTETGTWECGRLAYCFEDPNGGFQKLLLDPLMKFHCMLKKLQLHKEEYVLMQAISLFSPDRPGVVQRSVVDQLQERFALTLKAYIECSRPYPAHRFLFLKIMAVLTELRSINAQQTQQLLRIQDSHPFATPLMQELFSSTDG

Structure (SMILES): CCC[C@H](C)Oc1ccc(C(C)(C)C)cc1NC(=O)c1nnn(-c2cc(OC)ccc2OC)c1C
- Activity [1]: inactive
- Activity [2]: inactive
- Activity (HepaRG): Non-Toxic
- Activity (HepG2 [3]): inactive
- inhibition at 24 h, 10 µM (PXR (NR1I2)): 125%
- Activity [4]: Not Active
- Activity (HepG2 [5]): Non-Toxic
- Activity [6]: Non-Toxic
- inhibition at 1.017 h, 10 µM [7]: 87%
- Activity (HEK-293T): Non-Toxic
- Activity [8]: inactive
- Activity [9]: Not Active
